Usually IC50 stands for the concentration that inhibits the measured activity by half. In general, AUC refers to the area under the concentration-time curve, a measure of exposure. Usually solubility stands for how much of the substance goes into solution per volume. The inhibition in vivo is how much of the control response was suppressed.

Data on 16 molecules can be found in ChEMBL document CHEMBL4196126, “Optimization of 3-Pyrimidin-4-yl-oxazolidin-2-ones as Orally Bioavailable and Brain Penetrant Mutant IDH1 Inhibitors” (ACS Med Chem Lett, 2018).

≈ marks a conversion by molar mass, not a printed value. A value given as a limit tells only on which side of the number the result lay.

Series [1] in a line: Intrinsic clearance in rat liver microsomes at 1 uM in presence of NADPH by LC-MS/MS analysis. Format: ADME, microsome. As to conditions: read-out: CLH. Background: Liver microsomes are vesicles of endoplasmic reticulum, rich in cytochrome P450 enzymes.
In series [2] the target is T1, Isocitrate dehydrogenase [NADP] cytoplasmic (Homo sapiens, UniProt O75874, R132H). Briefly: Inhibition of IDH1 R132H mutant (unknown origin) expressed in HCT116 cells assessed as reduction in 2-HG levels after 48 hrs by LC-MS/MS analysis. The class given is cell-based.
T1 sequence (O75874 2-414 R132H limits assumed): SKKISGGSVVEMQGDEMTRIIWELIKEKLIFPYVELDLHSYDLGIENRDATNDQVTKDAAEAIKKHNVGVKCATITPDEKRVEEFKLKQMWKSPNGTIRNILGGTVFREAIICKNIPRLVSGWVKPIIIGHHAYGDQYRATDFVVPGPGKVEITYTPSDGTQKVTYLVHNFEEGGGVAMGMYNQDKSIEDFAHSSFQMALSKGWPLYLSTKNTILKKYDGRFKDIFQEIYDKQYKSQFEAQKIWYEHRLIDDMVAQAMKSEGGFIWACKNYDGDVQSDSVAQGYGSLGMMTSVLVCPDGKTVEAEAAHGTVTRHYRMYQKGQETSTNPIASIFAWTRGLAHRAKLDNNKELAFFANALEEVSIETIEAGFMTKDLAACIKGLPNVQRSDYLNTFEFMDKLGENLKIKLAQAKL
Series [3] in a line: Clearance in Sprague-Dawley rat plasma at 1 mg/kg, iv or 10 mg/kg, po by mass spectrometry based HPLC method. The class given is ADME, organism-based. The essentials: (§1)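 Rats and mice received a single 1 mg/kg intravenous dose and a 10 mg/kg oral dose. Plasma clearance was taken from the intravenous arm. Oral AUC and oral bioavailability were taken from the oral arm.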
Series [4] in a line: AUC in Sprague-Dawley rat at 10 mg/kg, po by mass spectrometry based HPLC method. As to conditions: in vivo. Format: ADME, organism-based. Put shortly:
as §1

A short description of series [5]: Oral bioavailability in Sprague-Dawley rat at 10 mg/kg by mass spectrometry based HPLC method. Format: ADME, organism-based. As to conditions: in vivo. Put shortly: as §1
The target in series [6] is T1, Isocitrate dehydrogenase [NADP] cytoplasmic. Briefly: Inhibition of IDH1 R132H mutant (unknown origin) using alphaKG as substrate in presence of NADPH by LC-MS/MS analysis.
A short description of series [7]: Intrinsic clearance in mouse liver microsomes. Conditions: read-out: CLH. The class given is ADME, microsome.
A short description of series [8]: Solubility of the compound at pH 6.8. Format: physicochemical. Conditions: buffer.
Series [9] can be described thus: Clearance in C57BL/6 mouse plasma at 1 mg/kg, iv or 10 mg/kg, po by mass spectrometry based HPLC method. Format: ADME, organism-based. Put shortly:
as §1

Series [10] can be described thus: AUC in C57BL/6 mouse at 10 mg/kg, po by mass spectrometry based HPLC method. Format: ADME, organism-based. As to conditions: in vivo. Put shortly:
as §1

Series [11] can be described thus: Oral bioavailability in C57BL/6 mouse at 10 mg/kg by mass spectrometry based HPLC method. The class given is ADME, organism-based. As to conditions: in vivo. Put shortly: as §1
The target in series [12] is Isocitrate dehydrogenase [NADP] cytoplasmic (Homo sapiens, UniProt O75874). Nature of the series: Inhibition of wild-type IDH1 (unknown origin) assessed as NADPH production using isocitrate as substrate by fluorescence assay.
Chain of Isocitrate dehydrogenase [NADP] cytoplasmic (Homo sapiens, UniProt O75874) (O75874 whole entry): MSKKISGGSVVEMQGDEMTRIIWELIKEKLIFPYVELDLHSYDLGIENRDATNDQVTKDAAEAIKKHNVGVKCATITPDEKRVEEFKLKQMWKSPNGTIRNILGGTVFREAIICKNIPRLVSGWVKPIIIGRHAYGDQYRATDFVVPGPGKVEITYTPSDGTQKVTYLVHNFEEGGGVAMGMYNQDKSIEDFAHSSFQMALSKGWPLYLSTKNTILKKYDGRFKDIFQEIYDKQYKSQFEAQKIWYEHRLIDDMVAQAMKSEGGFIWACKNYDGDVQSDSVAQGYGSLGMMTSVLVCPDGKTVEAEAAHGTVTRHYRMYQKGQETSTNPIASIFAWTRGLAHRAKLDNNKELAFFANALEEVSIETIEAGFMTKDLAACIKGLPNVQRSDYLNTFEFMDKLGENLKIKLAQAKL
Series [13] addresses T1, Isocitrate dehydrogenase [NADP] cytoplasmic. Briefly: Inhibition of IDH1 R132H mutant (unknown origin) assessed as NADPH consumption using alpha-ketoglutarate as substrate by fluorescence assay.
In series [14] the target is Isocitrate dehydrogenase [NADP] cytoplasmic (Homo sapiens, UniProt O75874, R132C). Briefly: Inhibition of IDH1 R132C mutant (unknown origin) assessed as NADPH consumption using alpha-ketoglutarate as substrate by fluorescence assay.
Chain of Isocitrate dehydrogenase [NADP] cytoplasmic (Homo sapiens, UniProt O75874, R132C) (O75874 2-414 R132C limits assumed): as the sequence (O75874 2-414 R132H limits assumed) above, with H131C counted along it
For series [15], the species on record is Homo sapiens. Nature of the series: Selectivity ratio of IC50 for wild-type IDH1 (unknown origin) to IC50 for IDH1 R132H mutant (unknown origin).
The species named for series [16] is Homo sapiens. Briefly: Selectivity ratio of IC50 for wild-type IDH1 (unknown origin) to IC50 for IDH1 R132C mutant (unknown origin).
Series [17] relates to Mus musculus. Nature of the series: Time at which unbound plasma concentration stays above cellular IDH1 R132H mutant inhibitory IC50 in HSD athymic nude mouse xenografted with human HCT116 cells. The class given is ADME, organism-based. Conditions: in vivo. Put shortly:
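After a single 150 mg/kg oral dose in HCT116-IDH1 R132H/+ xenograft mice, unbound plasma concentration was estimated from total plasma levels corrected by mouse plasma protein binding. It was then followed over time against the HCT116-IDH1 R132H/+ cellular IC50.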
(In general: Xenograft models place foreign cells or tissue in a host animal.)

The subject of series [18] is Mus musculus. Briefly: In vivo inhibition of IDH1 R132H mutant in HSD athymic nude mouse tumor xenografted with human HCT116 cells assessed as reduction in 2-HG level at 150 mg/kg, po measured 16 to 24 hrs post dose by LC-MS/MS analysis relative to control. The class given is functional. Conditions: HCT-116, po. The essentials: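 Mice bearing HCT116-IDH1 R132H/+ xenograft tumors received a single 150 mg/kg oral dose. 2-HG was measured in tumor tissue and expressed as percent inhibition relative to vehicle-treated tumors over a 16−24 h post-dose window. Plasma drug concentrations were measured alongside.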

Series [19] in a line: Ratio of AUC in Sprague-Dawley rat brain to plasma at 1 mg/kg, iv or 10 mg/kg, po. Format: ADME, organism-based. Conditions: read-out: Ratio AUC.
A short description of series [20]: Plasma protein binding in rat plasma at 5 uM after 4 hrs by rapid equilibrium dialysis based LC/MS/MS method. A general note: In equilibrium dialysis free small molecules cross a membrane that holds back macromolecules.
Series [21] is described as follows: Plasma protein binding in mouse plasma at 5 uM after 4 hrs by rapid equilibrium dialysis based LC/MS/MS method.
The nature of series [22]: Intrinsic clearance in human liver microsomes. The class given is ADME, microsome. As to conditions: read-out: CLH.

For `C[C@H](Nc1ncc(F)c(N2C(=O)OC(C)(C)C2(C)C)n1)c1nc(-c2ccc(Cl)cc2)no1`, in series [1], the microsomal CLint at 1 µM stood at 170 µL/min/mg.
Consider `C[C@H](Nc1ncc(F)c(N2C(=O)OC[C@@H]2C)n1)c1cn(-c2ccc(Cl)cc2)cn1`, for which the IC50 in series [2] came out at 0.047 µM. Moreover, in series [1], the microsomal CLint at 1 µM lay in the range of 101 to 103 µL/min/mg. Besides, in series [3], the clearance came to 17 mL/min/kg. The AUC in series [4] was found to be 14 µM·h. For the same molecule, the bioavailability in series [5] was 67%.
Take `CC(C)[C@H]1COC(=O)N1c1ccnc(N[C@@H](C)c2ncc(Oc3ccc(F)cc3)cn2)n1`: the half-maximal inhibitory concentration (IC50) in [6] was found to be 0.039 µM. Moreover, in series [1], the microsomal CLint at 1 µM is 238 µL/min/mg.
In the case of `C[C@H](Nc1ncc(F)c(N2C(=O)OC[C@@H]2CF)n1)c1cn(-c2ccc(Cl)cc2)cn1`, the IC50 in series [2] stood at 0.024 µM. Further, the microsomal CLint at 1 µM in series [1] was 28 µL/min/mg.
For `C[C@H](Nc1nccc(N2C(=O)OC[C@@H]2CF)n1)c1cn(-c2ccc(C(F)(F)F)cc2)cn1`, the IC50 in series [2] worked out at 0.039 µM; in series [12], 2.52 µM; in series [13], 0.021 µM; in [14], 0.045 µM. For the same molecule, in [1], the microsomal CLint at 1 µM lay in the range of 7 to 7.7 µL/min/mg. The microsomal CLint in series [7] was determined as 11 µL/min/mg. In addition, the clearance in series [3] is 2.6 mL/min/kg; in series [9] it was 5 mL/min/kg. The values for the AUC in series [4] and in series [10] were 180 µM·h and 172 µM·h, respectively. Besides, the bioavailability in series [5] stood at 127%; in series [11], 149%. Further, the concentration in solution in [8] (solubility) was 124 µM (≈ 55.8 µg/mL). In addition, the Ratio IC50 in the series filed under Homo sapiens [15] and in the series listed under Homo sapiens [16] was 50 to 100 in each case. The Time in the series on Mus musculus [17] amounted to 24 h. For the same molecule, the inhibition in vivo at 150 mg/kg with Mus musculus [18] is over 90%. In series [19], the Kp came to 0.17. The PPB at 4 h, 5 µM in [20] and in series [21] was 0.98 throughout.
In the case of `C[C@H](Nc1ncc(F)c(N2C(=O)OC[C@@H]2[C@H](C)F)n1)c1cn(-c2ccc(Cl)cc2)cn1`, in series [2], the concentration for half-maximal inhibition (IC50) was determined as 0.022 µM. In addition, the microsomal CLint at 1 µM in [1] worked out at 272 µL/min/mg.
With `CC(C)[C@H]1COC(=O)N1c1ccnc(N[C@@H](C)c2nc(-c3ccccc3Cl)no2)n1`, the IC50 in series [6] worked out at 0.61 µM. For the same molecule, the microsomal CLint at 1 µM in series [1] amounted to 924 µL/min/mg.
Regarding `CC[C@H]1COC(=O)N1c1nc(N[C@@H](C)c2cn(-c3ccc(Cl)cc3)cn2)ncc1F`, the half-inhibitory concentration (IC50) in series [2] is 0.013 µM. In addition, the microsomal CLint at 1 µM in [1] is 448 µL/min/mg.
For the molecule `CC(Nc1nccc(N2CCOC2=O)n1)c1ncc(Oc2ccc(F)cc2)cn1` (racemic), the 50% inhibitory concentration (IC50) in series [6] came to 8.8 µM. Moreover, in series [1], the microsomal CLint at 1 µM turned out to be 35 µL/min/mg.
In the case of `CC(C)[C@H]1COC(=O)N1c1ccnc(N[C@@H](C)c2nc(-c3ccc(Cl)cc3)no2)n1`, the microsomal CLint at 1 µM in series [1] was 302 µL/min/mg.
For `C[C@H](Nc1nccc(N2C(=O)OC[C@@H]2[C@H](C)F)n1)c1cn(-c2ccc(C(F)F)cc2)cn1`, the clearance in series [3] was 20 mL/min/kg. Moreover, the AUC in [4] was determined as 15 µM·h. In addition, the bioavailability in [5] is 82%. The molecule also showed a solubility in [8] of 422 µM (≈ 188 µg/mL). For the same molecule, the Kp in series [19] was under 0.1. Moreover, the results for the PPB at 4 h, 5 µM in series [20] and in series [21] were 0.95 and 0.92, respectively.
Regarding `C[C@H](Nc1ncc(F)c(N2CCOC2=O)n1)c1cn(-c2ccc(Cl)cc2)cn1`, the IC50 in series [2] came to 0.5 µM. Besides, the microsomal CLint at 1 µM in series [1] is 34 µL/min/mg. Moreover, the microsomal CLint in [7] was 73 µL/min/mg; in series [22], 59 µL/min/mg.
Turning to `CC(C)[C@H]1COC(=O)N1c1ccnc(N[C@@H](C)c2cn(-c3ccc(Cl)cc3)cn2)n1`, in series [2], the IC50 is 0.015 µM. Besides, the microsomal CLint at 1 µM in series [1] amounted to 489 µL/min/mg.
The like results for `C[C@H](Nc1ncc(F)c(N2C(=O)OC[C@@H]2[C@@H](C)F)n1)c1cn(-c2ccc(Cl)cc2)cn1` were, in that order, 0.24 µM and 237 µL/min/mg.
`C[C@H](Nc1nccc(N2C(=O)OC[C@@H]2[C@H](C)F)n1)c1cn(-c2ccc(Cl)cc2)cn1`: the microsomal CLint at 1 µM in series [1] was determined as 148 µL/min/mg.
In the case of `C[C@H](Nc1nccc(N2C(=O)OC[C@@H]2CF)n1)c1cn(-c2ccc(Cl)cc2)cn1`, in series [2], the IC50 was determined as 0.03 µM. Further, the microsomal CLint at 1 µM in series [1] came to 75 µL/min/mg.
